{"source": "ChEMBL document CHEMBL4033653", "about": "“Effect of 1,2,3-triazole salts, non-classical bioisosteres of miltefosine, on Leishmania amazonensis” (Bioorg Med Chem, 2017)", "key": {"[1]": {"assay": "Hemolytic activity in human erythrocytes at 9.4 to 150 uM relative to control", "type": "ADME, cell-based, Erythrocyte", "settings": "read-out: Activity", "in_short": "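Fresh human red cells suspended in PBS incubated with the compound; 1% saponin as positive control, untreated as negative; three experiments in triplicate.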"}, "[2]": {"assay": "Selectivity index, ratio of CC50 for mouse peritoneal macrophages to IC50 for Leishmania amazonensis WHOM/BR/75/Josefa amastigotes transfected with green fluorescent protein", "in_short": "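SI = CC50 for mouse peritoneal macrophages / GFP amastigote IC50. […] IC50: macrophages infected with GFP-expressing Josefa-strain parasites, treated with 0.78–100.0 µM for 72 h; fluorescence read at 485 nm excitation/528 nm emission. Three experiments in duplicate.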"}, "[3]": {"assay": "Selectivity index, ratio of CC50 for mouse peritoneal macrophages to IC50 for Leishmania amazonensis IFLA/BR/1967/PH8 amastigotes transfected with red fluorescent protein", "in_short": "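SI = CC50 for mouse peritoneal macrophages / RFP amastigote IC50. […] IC50: macrophages infected with RFP-expressing PH8 parasites, treated with 0.78–100.0 µM for 72 h; fluorescence read at 540 nm excitation/600 nm emission. Three experiments in duplicate.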"}, "Leishmania amazonensis [4]": {"tested_on": "Leishmania amazonensis", "assay": "Antileishmanial activity against Leishmania amazonensis IFLA/BR/1967/PH8 promastigotes after 72 hrs by MTT assay", "type": "functional"}, "Leishmania amazonensis [5]": {"tested_on": "Leishmania amazonensis", "assay": "Antileishmanial activity against Leishmania amazonensis IFLA/BR/1967/PH8 amastigotes transfected with red fluorescent protein infected in murine macrophages after 72 hrs by fluorometric analysis", "type": "functional", "settings": "IFLA/BR/1967/PH8, 72 h", "in_short": "(§1)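 Infected murine macrophages treated 0.78-100.0 µM for 72 h; fluorescence read at 540/600 nm for RFP parasites (PH8) and 485/528 nm for GFP parasites (Josefa strain); IC50 from three independent experiments in duplicate.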"}, "Leishmania amazonensis [6]": {"tested_on": "Leishmania amazonensis", "assay": "Induction of apoptosis in Leishmania amazonensis IFLA/BR/1967/PH8 promastigotes assessed as late apoptotic population at 20 uM after 24 hrs by Annexin V-FITC/PI staining based flow cytometric analysis (reference value: 2.62%)", "type": "functional", "in_short": "(§2)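 Exponential-phase WT promastigotes (1x10^7 cells/mL) cultured 24 h at 25 °C; stained annexin V-FITC plus PI, flow cytometry with 10,000 events gated on parasites; quadrant percentages; three independent experiments.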"}, "Leishmania amazonensis [7]": {"tested_on": "Leishmania amazonensis", "assay": "Induction of lipid inclusions in Leishmania amazonensis IFLA/BR/1967/PH8 promastigotes at 20 uM after 24 hrs by Nile Red satining-based spectrofluorometric analysis relative to control", "type": "functional", "in_short": "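WT (PH8) promastigotes at 1x10^7 cells/mL in exponential phase, cultured 24 h at 25 °C with or without 2.5–20.0 µM. Parasites incubated with Nile Red, then fluorescence measured spectrofluorometrically. Reported as arbitrary fluorescence units versus untreated parasites, mean of three experiments run in triplicate.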"}, "Leishmania amazonensis [8]": {"tested_on": "Leishmania amazonensis", "assay": "Induction of apoptosis in Leishmania amazonensis IFLA/BR/1967/PH8 promastigotes assessed as early apoptotic population at 5 uM after 24 hrs by Annexin V-FITC/PI staining based flow cytometric analysis (reference value: 5.29%)", "type": "functional", "in_short": "as §2"}, "Leishmania amazonensis [9]": {"tested_on": "Leishmania amazonensis", "assay": "Antileishmanial activity against Leishmania amazonensis IFLA/BR/1967/PH8 promastigotes transfected with red fluorescent protein after 72 hrs by MTT assay", "type": "functional", "settings": "IFLA/BR/1967/PH8, 72 h"}, "Leishmania amazonensis [10]": {"tested_on": "Leishmania amazonensis", "assay": "Induction of apoptosis in Leishmania amazonensis IFLA/BR/1967/PH8 promastigotes assessed as early apoptotic population at 2.5 uM after 24 hrs by Annexin V-FITC/PI staining based flow cytometric analysis (reference value: 5.29%)", "type": "functional"}, "Leishmania amazonensis [11]": {"tested_on": "Leishmania amazonensis", "assay": "Antileishmanial activity against Leishmania amazonensis IFLA/BR/1967/PH8 amastigotes infected in murine macrophages at 0.9 uM incubated for 72 hrs followed by compound washout measured after 72 hrs by microscopic method relative to control", "type": "functional", "settings": "IFLA/BR/1967/PH8, 72 h", "in_short": "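Macrophages infected with WT PH8 parasites treated 72 h at 33 °C, 5% CO2; washed twice in PBS, then held in drug-free Warren's medium + 10% serum at 25 °C for 72 h; viable promastigotes counted microscopically versus untreated; three independent experiments in duplicate.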"}, "Leishmania amazonensis [12]": {"tested_on": "Leishmania amazonensis", "assay": "Antileishmanial activity against Leishmania amazonensis WHOM/BR/75/Josefa amastigotes transfected with green fluorescent protein infected in murine macrophages after 72 hrs by fluorometric analysis", "type": "functional", "in_short": "as §1"}, "Leishmania amazonensis [13]": {"tested_on": "Leishmania amazonensis", "assay": "Induction of ROS accumulation in Leishmania amazonensis IFLA/BR/1967/PH8 promastigotes at 2.5 uM after 72 hrs by H2DCFDA staining-based fluorometric analysis relative to control", "type": "functional", "in_short": "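WT (PH8) promastigotes in exponential phase, untreated or exposed to 2.5–20.0 µM at 25 °C. Cells adjusted to 2x10^7 promastigotes in PBS, then loaded with H2DCFDA for 30 min in the dark at room temperature. Fluorescence read at ex 485/em 528 nm. Positive control was miltefosine 22.0 µM. Reported as arbitrary fluorescence units, mean of three independent experiments.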"}, "Leishmania amazonensis [14]": {"tested_on": "Leishmania amazonensis", "assay": "Induction of apoptosis in Leishmania amazonensis IFLA/BR/1967/PH8 promastigotes assessed as early apoptotic population at 20 uM after 24 hrs by Annexin V-FITC/PI staining based flow cytometric analysis (reference value: 5.29%)", "type": "functional", "in_short": "as §2"}}, "data": [{"smiles": "CC(=O)[O-].CCCCCCCCCCn1cc(CO)[n+](C)n1", "values": [{"measurement": "hemolysis at up to 150 µM", "setting": "[1]", "value": "< 5", "unit": "%"}, {"measurement": "Ratio CC50/IC50", "setting": "[2]", "value": 144.9}, {"measurement": "Ratio CC50/IC50", "setting": "[3]", "value": 115.9}, {"measurement": "IC50", "setting": "Leishmania amazonensis [4]", "value": 2600, "unit": "nM"}, {"measurement": "IC50", "setting": "Leishmania amazonensis [5]", "value": 1000, "unit": "nM"}, {"measurement": "Activity", "setting": "Leishmania amazonensis [6]", "value": 16.88, "unit": "%"}, {"measurement": "fold change (FC)", "setting": "Leishmania amazonensis [7]", "value": 2.5}, {"measurement": "Activity", "setting": "Leishmania amazonensis [8]", "value": 39.1, "unit": "%"}, {"measurement": "IC50", "setting": "Leishmania amazonensis [9]", "value": 15.6, "unit": "µM"}, {"measurement": "Activity", "setting": "Leishmania amazonensis [10]", "value": 30.6, "unit": "%"}, {"measurement": "inhibition at 0.9 µM", "setting": "Leishmania amazonensis [11]", "value": 61.9, "unit": "%"}, {"measurement": "IC50", "setting": "Leishmania amazonensis [12]", "value": 800, "unit": "nM"}, {"measurement": "Activity", "setting": "Leishmania amazonensis [13]", "value": 38.4, "unit": "%"}, {"measurement": "Activity", "setting": "Leishmania amazonensis [14]", "value": 30.92, "unit": "%"}]}]}
